The results in this text go back to ChEMBL document CHEMBL4028902, “Azetidine and Piperidine Carbamates as Efficient, Covalent Inhibitors of Monoacylglycerol Lipase” (J Med Chem, 2017).

Active and inactive are the calls of the source. No cut-off for these calls is given here.

In data set [1] the target is T1, CES1 (liver carboxylesterase 1) (Homo sapiens, UniProt P23141).
T1 sequence (P23141 whole entry): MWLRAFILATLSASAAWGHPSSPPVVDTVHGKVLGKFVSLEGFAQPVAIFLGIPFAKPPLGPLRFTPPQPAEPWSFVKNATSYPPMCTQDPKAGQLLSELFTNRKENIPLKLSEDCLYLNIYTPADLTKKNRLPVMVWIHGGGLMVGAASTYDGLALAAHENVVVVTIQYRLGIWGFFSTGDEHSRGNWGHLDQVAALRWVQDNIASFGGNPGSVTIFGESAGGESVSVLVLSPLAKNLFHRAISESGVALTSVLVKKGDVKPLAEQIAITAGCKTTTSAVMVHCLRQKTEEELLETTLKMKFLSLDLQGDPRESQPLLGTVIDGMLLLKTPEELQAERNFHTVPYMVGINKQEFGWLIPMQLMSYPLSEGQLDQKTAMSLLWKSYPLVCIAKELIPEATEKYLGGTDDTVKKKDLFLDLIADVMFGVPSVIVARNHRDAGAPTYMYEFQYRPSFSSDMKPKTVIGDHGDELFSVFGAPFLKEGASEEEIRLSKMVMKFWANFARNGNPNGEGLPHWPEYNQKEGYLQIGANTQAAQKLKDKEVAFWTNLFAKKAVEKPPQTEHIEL
Briefly: Inhibition of human CES1 at 10 uM relative to control.

A short description of data set [2]: Ratio of unbound drug level in C57Bl6 mouse brain to plasma at 1 to 10 mg/kg, sc. It is filed as ADME, organism-based.
Data set [3] concerns Mus musculus. The experiment in a line: In vivo inhibition of MAGL in C57Bl6 mouse assessed as increase in 2-AG levels in brain at 1 mg/kg, sc measured at 2 hrs by LC-MS/MS method. It is filed as functional, organism-based. Summed up:
(§1)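 C57Bl6 mice, 7 weeks old, 4 per cage, food and water ad libitum, dosed subcutaneously in DMSO/Cremophor/saline (5:5:90, v/v/v). Brains taken after isoflurane, cardiac puncture and cervical dislocation at 0.5, 1, 2, 4, 8, 12 and 24 h (3 mice per time point); vehicle group at 1 h. Frozen in liquid nitrogen, homogenized in 3 volumes PMSF/NH4OAc buffer pH 2.0, d5-2-AG internal standard, ACN extraction, LC-MS/MS (positive ESI, SRM).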

Data set [4] in a line: Cmax in C57Bl6 mouse brain at 1 mg/kg, sc. The class given is ADME, organism-based. The arrangement: dose 1 mg/kg, route subcutaneous. In short, it runs like this: (§2)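 Subcutaneous dosing of C57Bl6 mice in DMSO/Cremophor/saline (5:5:90). Plasma (NaF/K2EDTA tubes) and cerebellum collected at 0.5–24 h, 3 mice per time point. Cerebellum diluted 1:4 (w/v) with water and homogenized; samples deproteinated with methanol/acetonitrile plus internal standard, then HPLC-MS/MS. LLOQ 1.0 ng/mL plasma, 0.5 ng/mL brain homogenate. PK parameters by noncompartmental analysis.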

Data set [5] relates to Mus musculus. The experiment in a line: In vivo inhibition of MAGL in C57Bl6 mouse assessed as increase in 2-AG levels in brain at 10 mg/kg, sc measured after 24 hrs by LC-MS/MS method. It is filed as functional, organism-based. Summed up:
as §1

The target of data set [6] is T2, Monoglyceride lipase (Homo sapiens) (UniProt Q99685).
T2 sequence (whole entry): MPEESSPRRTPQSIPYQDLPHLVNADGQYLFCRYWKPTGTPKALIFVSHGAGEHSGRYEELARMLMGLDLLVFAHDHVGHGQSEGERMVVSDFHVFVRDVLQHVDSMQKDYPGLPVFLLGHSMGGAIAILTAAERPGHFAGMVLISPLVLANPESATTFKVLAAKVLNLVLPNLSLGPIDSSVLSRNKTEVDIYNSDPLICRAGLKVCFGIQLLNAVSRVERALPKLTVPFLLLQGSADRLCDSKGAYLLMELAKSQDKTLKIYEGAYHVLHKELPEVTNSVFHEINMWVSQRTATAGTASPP
The experiment in a line: Ratio of Kinact to Ki for human recombinant MAGL using 7-HCA as substrate after 60 mins by fluorescence assay. Summed up: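 Run as the MAGL 7-HCA assay, but substrate added with no preincubation (T = 0), fluorescence read every minute at decreasing compound concentrations to give progress curves. kobs from each curve; kinact/KI from a plot of kobs against compound concentration.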

Data set [7] has as its target T3, Fatty-acid amide hydrolase 1 (Homo sapiens, UniProt O00519).
T3 sequence (O00519 whole entry): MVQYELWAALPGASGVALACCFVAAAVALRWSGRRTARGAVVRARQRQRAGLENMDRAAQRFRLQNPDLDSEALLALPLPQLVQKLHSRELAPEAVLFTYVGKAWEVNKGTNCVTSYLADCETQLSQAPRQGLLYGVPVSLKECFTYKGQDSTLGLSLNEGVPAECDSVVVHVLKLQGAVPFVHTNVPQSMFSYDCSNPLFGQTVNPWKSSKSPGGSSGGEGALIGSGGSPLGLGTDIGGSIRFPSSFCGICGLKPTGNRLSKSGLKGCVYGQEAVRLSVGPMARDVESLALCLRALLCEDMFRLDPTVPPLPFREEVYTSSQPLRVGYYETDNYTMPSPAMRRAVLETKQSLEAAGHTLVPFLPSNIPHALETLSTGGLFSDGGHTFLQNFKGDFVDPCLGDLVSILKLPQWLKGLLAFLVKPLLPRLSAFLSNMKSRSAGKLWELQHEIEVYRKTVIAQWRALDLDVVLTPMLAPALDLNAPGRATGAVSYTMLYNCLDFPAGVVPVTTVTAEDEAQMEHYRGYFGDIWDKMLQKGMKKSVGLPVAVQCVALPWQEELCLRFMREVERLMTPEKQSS
Briefly: Inhibition of human recombinant FAAH using arachidonoyl-AMC as substrate preincubated for 30 mins followed by substrate addition measured after 60 mins by fluorescence assay. Summed up:
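Human recombinant FAAH (0.0125 unit final) in 50 mM Tris pH 9.0, 1 mM EDTA, preincubated 30 min at room temperature with compound (final 30 μM–0.3 nM). Arachidonoyl-AMC added (5 μM final), reaction run 60 min, fluorescence Ex/Em 355/460. Percent inhibition versus no-compound and full-inhibition controls.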

A short description of data set [8]: Lipophilicity, log D of the compound. The class given is physicochemical. The settings on record: octanol/water.
In data set [9] the target is T4, Liver carboxylesterase 1 (Homo sapiens, UniProt P23141).
T4 sequence (P23141 whole entry): T1 sequence (P23141 whole entry)
Briefly: Inhibition of human CES1 at 1 to 10 uM relative to control.

In data set [10] the test system is Mus musculus. Briefly: In vivo inhibition of MAGL in C57Bl6 mouse assessed as increase in 2-AG levels in brain at 10 mg/kg, sc after 8 hrs by LC-MS/MS method relative to control. It is filed as functional. In short, it runs like this: as §1
A short description of data set [11]: Ratio of unbound drug level in C57Bl6 mouse brain to plasma at 10 mg/kg, sc. It is filed as ADME, organism-based. Summed up:
as §2

Data set [12] in a line: Tmax in C57Bl6 mouse at 10 mg/kg, sc. The class given is ADME, organism-based. Conditions: in vivo. Summed up: as §2
Data set [13] concerns Brain. The experiment in a line: Unbound drug level in C57Bl6 mouse brain at 10 mg/kg, sc at 0.5 hrs. It is filed as ADME, organism-based. Conditions: in vivo. In short, it runs like this:
as §2

In data set [14] the test system is Mus musculus. The experiment in a line: In vivo inhibition of MAGL in C57Bl6 mouse assessed as increase in 2-AG levels in brain at 1 mg/kg, sc measured at 0.5 hrs by LC-MS/MS method relative to control. The class given is functional. Summed up: as §1
Data set [15] has as its system Brain. Briefly: Unbound drug level in C57Bl6 mouse brain at 1 mg/kg, sc at 0.5 hrs. It is filed as ADME, organism-based. The settings on record: in vivo. Summed up: as §2
The test system of data set [16] is Brain. The experiment in a line: Ratio of unbound drug level in C57Bl6 mouse brain at 10 mg/kg, sc to 1 mg/kg, sc. The class given is ADME, organism-based. Conditions: in vivo. In short, it runs like this: as §2

For orientation: inhibition means the change of the read-out against control, counted positive when it falls. One may read the Cmax as the highest concentration seen after dosing. In general, IC50 refers to the midpoint of a concentration-inhibition curve. The logD is the decadic logarithm of the distribution of all forms, ionised or not, between an organic phase and buffer at a given pH. One may read the Tmax as the time at which the peak concentration occurs.

As for `O=C(OC(C(F)(F)F)C(F)(F)F)N1CCC(c2ccn(-c3ccccc3)n2)CC1`, the inhibition at 10 µM in [1] was greater than 70%. Moreover, the Kp uu in data set [2] is 0.5. The inhibition entry in data set [3] and in data set [5] was “Active” each time. This compound also came in with a maximum concentration (Cmax) in [4] of 0.14 nM.

For `O=C(OC(C(F)(F)F)C(F)(F)F)N1CC(c2ccn(-c3ccccc3)n2)C1`, the Ratio in data set [6] came out at 1.14e+06 M⁻¹ s⁻¹; in [16] it was 100. The IC50 in data set [7] was determined as 260 nM. The same compound came in with a logD in data set [8] of 4.3. Moreover, the “inhibition (INH)” value in data set [9] was greater than 70%. For the same compound, the “fold change (FC)” value was 5 in data set [10] and 3 in data set [14]. Further, in data set [11], the Kp uu was 0.6. The Tmax in [12] came out at 30 min. The figures for the “Drug uptake(free)” value in data set [13] and in data set [15] were 2 nM and 0.02 nM, respectively.
